Values joined by “and” are separate entries in the source; they are usually repeats but may differ in a detail not shown here. Identical values can stand only once.
Legend:
Bacillus cereus TISTR035 = experiment: Disc diffusion, B. cereus; format: cell-based; details: for Inhibition zone ± SD, B. cereus: 1 mg per disc, 6 mm disc, 37 °C, 18–24 h
In short: (§1)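 Test compounds were dissolved in DMSO, and 1 mg was loaded onto sterile 6 mm paper discs. Nutrient agar plates were inoculated with bacterial suspension adjusted to 0.5 McFarland. Each plate held four zones: DMSO negative control, ciprofloxacin positive control (5 µg per disc), the free bile acid and its salts. Plates were incubated at 37 °C for 18–24 h. Inhibition zones were read in mm, in triplicate.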

[1] = system: Staphylococcus aureus TISTR746; experiment: Disc diffusion, S. aureus; format: cell-based; details: for Inhibition zone ± SD, S. aureus: 1 mg per disc, 6 mm disc, 37 °C, 18–24 h
In short: as §1

[2] = system: Staphylococcus epidermidis TISTR2172; experiment: Disc diffusion, S. epidermidis; format: cell-based; details: for Inhibition zone ± SD, S. epidermidis: 1 mg per disc, 6 mm disc, 37 °C, 18–24 h
In short: as §1

[3] = system: Enterococcus faecalis TISTR927; experiment: Disc diffusion, E. faecalis; format: cell-based; details: for Inhibition zone ± SD, E. faecalis: 1 mg per disc, 6 mm disc, 37 °C, 18–24 h
In short: as §1

[4] = system: Escherichia coli TISTR117; experiment: Disc diffusion, E. coli; format: cell-based; details: for Inhibition zone ± SD, E. coli: 1 mg per disc, 6 mm disc, 37 °C, 18–24 h
In short: as §1

[5] = system: Pseudomonas aeruginosa TISTR357; experiment: Disc diffusion, P. aeruginosa; format: cell-based; details: for Inhibition zone ± SD, P. aeruginosa: 1 mg per disc, 6 mm disc, 37 °C, 18–24 h
In short: as §1

S. typhi = experiment: Disc diffusion, S. typhi; format: cell-based, Salmonella enterica serovar Typhimurium TISTR1470; details: for Inhibition zone ± SD, S. typhi: 1 mg per disc, 6 mm disc, 37 °C, 18–24 h
In short: as §1

S. flexneri ATCC 9199 = experiment: Disc diffusion, S. flexneri; format: cell-based, Shigella flexneri; details: for Inhibition zone ± SD, S. flexneri: 1 mg per disc, 6 mm disc, 37 °C, 18–24 h
In short: as §1

[6] = system: Candida albicans TISTR5554; experiment: Disc diffusion, C. albicans; format: cell-based; details: for Inhibition zone ± SD, C. albicans: 1 mg per disc, 6 mm disc, 37 °C, 18–24 h
In short: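 Disc diffusion against the yeast. Test compound was in DMSO at 1 mg per 6 mm sterile paper disc, on nutrient agar inoculated with suspension standardized to 0.5 McFarland. Each plate carried a DMSO negative control, amphotericin B positive control (10 µg per disc), the free bile acid and its salts. Incubation was 37 °C for 18–24 h. Zone of inhibition was measured in mm, in triplicate.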

[7] = system: B. cereus, S. aureus, S. epidermidis, E. faecalis, and E. coli; experiment: Disc diffusion, range over strains as summarised in text; format: cell-based; details: for inhibition zones, range over strains: B. cereus, S. aureus, S. epidermidis, E. faecalis, E. coli, 1 mg per disc
In short: as §1

in vitro = details: human
[8] = Bacillus cereus, TISTR035, read-out: Inhibition zone ± SD, B. cereus
[9] = Staphylococcus aureus, TISTR746, read-out: Inhibition zone ± SD, S. aureus
[10] = Staphylococcus epidermidis, TISTR2172, read-out: Inhibition zone ± SD, S. epidermidis
[11] = Enterococcus faecalis, TISTR927, read-out: Inhibition zone ± SD, E. faecalis
[12] = Escherichia coli, TISTR117, read-out: Inhibition zone ± SD, E. coli

Row | Structure (SMILES) | Inhibition zone ± SD, B. cereus (Bacillus cereus TISTR035) | Inhibition zone ± SD, S. aureus [1] | Inhibition zone ± SD, S. epidermidis [2] | Inhibition zone ± SD, E. faecalis [3] | Inhibition zone ± SD, E. coli [4] | Inhibition zone ± SD, P. aeruginosa [5] | Inhibition zone ± SD, S. typhi (S. typhi) | Inhibition zone ± SD, S. flexneri (S. flexneri ATCC 9199) | Inhibition zone ± SD, C. albicans [6] | further results
1 | C[C@H](CCC(=O)O)[C@H]1CC[C@H]2[C@@H]3[C@H](O)C[C@@H]4C[C@H](O)CC[C@]4(C)[C@H]3CC[C@]12C [CDCA (13), chenodeoxycholic acid] | 13.5 ± 0.4 mm | 9.4 ± 0.8 mm | 11.8 ± 0.4 mm | 8.4 ± 1.1 mm | 7.6 ± 0.6 mm | Inactive | Inactive | Inactive | Inactive | zone of inhibition at 1000 µg/disc (Bacillus cereus TISTR035; [8]): 13.5 mm; zone of inhibition at 1000 µg/disc [1, 9]: 9.4 mm; zone of inhibition at 1000 µg/disc [2, 10]: 11.8 mm; zone of inhibition at 1000 µg/disc [3, 11]: 8.4 mm; zone of inhibition at 1000 µg/disc [4, 12]: 7.6 mm
2 | C[C@H](CCC(=O)O)[C@H]1CC[C@H]2[C@@H]3CC[C@@H]4C[C@H](O)CC[C@]4(C)[C@H]3C[C@H](O)[C@]12C [DCA (5), deoxycholic acid] | 14.4 ± 1.5 mm | 11.7 ± 1.6 mm | 13.5 ± 0.7 mm | 10.6 ± 0.4 mm | 10.9 ± 1.6 mm | Inactive | Inactive | Inactive | Inactive | zone of inhibition at 1000 µg/disc [2, 10]: 13.5 mm; zone of inhibition at 1000 µg/disc [3, 11]: 10.6 mm; inhibition zones, range over strains [7]: 10.6–14.4 mm
3 | CCO [Ethanol, ethanol, reference compound] | – | – | – | – | – | – | – | – | – | CC50 (A549-hACE2 cells): >70% v/v
4 | C[C@H](CCC(=O)O)[C@H]1CC[C@H]2[C@@H]3CC[C@@H]4C[C@H](O)CC[C@]4(C)[C@H]3CC[C@]12C [LCA (1), lithocholic acid] | – | – | – | – | – | Inactive | Inactive | Inactive | Inactive | cytotoxicity (A549-hACE2 cells): did not show cytotoxicity; CC50 (in vitro): > 50 µg/mL
5 | C[C@H](CCC(=O)O)[C@H]1CC[C@H]2[C@@H]3[C@@H](O)C[C@@H]4C[C@H](O)CC[C@]4(C)[C@H]3CC[C@]12C [UDCA (9), ursodeoxycholic acid] | 8.7 ± 0.3 mm | 7.8 ± 0.8 mm | 9.6 ± 0.4 mm | – | 7.4 ± 0.4 mm | Inactive | Inactive | Inactive | Inactive | –
6 | C[C@H](CCC(=O)[O-])[C@H]1CC[C@H]2[C@@H]3[C@H](O)C[C@@H]4C[C@H](O)CC[C@]4(C)[C@H]3CC[C@]12C.C[N+](C)(C)CCO [[CDCA][Z] (16)] | 16.4 mm and 16.4 ± 0.7 mm | 13.8 mm and 13.8 ± 1.3 mm | 17.1 mm and 17.1 ± 0.5 mm | 12.2 mm and 12.2 ± 2.6 mm | 10.4 mm and 10.4 ± 1.2 mm | Inactive | Inactive | Inactive | Inactive | –
7 | C[C@H](CCC(=O)[O-])[C@H]1CC[C@H]2[C@@H]3CC[C@@H]4C[C@H](O)CC[C@]4(C)[C@H]3C[C@H](O)[C@]12C.C[N+](C)(C)CCO [[DCA][Z] (8)] | 18.1 ± 1.7 mm | 15.4 ± 2.0 mm | 19.1 mm and 19.1 ± 0.2 mm | 15.0 mm and 15.0 ± 1.3 mm | 13.0 ± 1.9 mm | Inactive | Inactive | Inactive | Inactive | inhibition zones, range over strains [7]: 13.0–19.1 mm; improvement in antibacterial activity compared to its bile acid DCA (5) ([7]; S. epidermidis and E. faecalis inhibition zones): 41.4–41.5%
8 | C[C@H](CCC(=O)[O-])[C@H]1CC[C@H]2[C@@H]3CC[C@@H]4C[C@H](O)CC[C@]4(C)[C@H]3CC[C@]12C.C[N+](C)(C)CCO [[LCA][Z] (4)] | 7.8 mm and 7.8 ± 1.2 mm | – | – | – | – | Inactive | Inactive | Inactive | Inactive | CC50 (A549-hACE2 cells): >50 µg/mL; cytotoxicity (A549-hACE2 cells): did not exhibit cytotoxicity
9 | CC(CCC(=O)[O-])C1CCC2C3C(O)CC4CC(O)CCC4(C)C3CCC12C.C[N+](C)(C)CCO (stereo not shown) [[UDCA][Z] (12)] | 12.5 ± 0.5 mm | 10.3 ± 1.7 mm | 13.0 ± 0.5 mm | – | 10.1 ± 1.1 mm | Inactive | Inactive | Inactive | Inactive | –
10 | C[C@@H]1[C@H](O)[C@@H](C)/C=C/C=C/C=C/C=C/C=C/C=C/C=C/[C@H](O[C@@H]2O[C@H](C)[C@@H](O)[C@H](N)[C@@H]2O)C[C@@H]2O[C@](O)(C[C@@H](O)C[C@@H](O)[C@H](O)CC[C@@H](O)C[C@@H](O)CC(=O)O[C@H]1C)C[C@H](O)[C@H]2C(=O)O [amphotericin B, reference compound] | – | – | – | – | – | – | – | – | – | zone of inhibition at 10 µg/disc ([6]; Candida albicans, TISTR5554, read-out: Inhibition zone ± SD, C. albicans): 21.8 ± 1.3 mm
11 | O=C(O)c1cn(C2CC2)c2cc(N3CCNCC3)c(F)cc2c1=O [ciprofloxacin, reference compound] | – | – | – | – | – | – | – | – | – | zone of inhibition at 5 µg/disc (Bacillus cereus TISTR035; [8]): 33.2 ± 1.6 mm; zone of inhibition at 5 µg/disc [1, 9]: 31 ± 1.5 mm; zone of inhibition at 5 µg/disc [2, 10]: 36.4 ± 0.4 mm; zone of inhibition at 5 µg/disc [3, 11]: 24.1 ± 1 mm; zone of inhibition at 5 µg/disc [4, 12]: 38.5 ± 2.1 mm; zone of inhibition at 5 µg/disc ([5]; Pseudomonas aeruginosa, TISTR357, read-out: Inhibition zone ± SD, P. aeruginosa): 31.2 ± 1.1 mm; zone of inhibition at 5 µg/disc (S. typhi; Salmonella enterica, TYPHI, read-out: Inhibition zone ± SD, S. typhi): 39.3 ± 2.6 mm; zone of inhibition at 5 µg/disc (S. flexneri ATCC 9199; Shigella flexneri, ATCC9199, read-out: Inhibition zone ± SD, S. flexneri): 42.1 ± 0.7 mm

— publication PMC12679602 (RSC Advances, 2025)
